For data set [1], the system named is RAW264.7. Briefly: Antiinflammatory activity in mouse RAW264.7 cells assessed as inhibition of LPS-induced nitric oxide production at 40 uM by griess assay relative to control. The class given is functional. In outline:
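LPS-stimulated RAW 264.7 mouse macrophages; nitric oxide production measured; single-concentration screen of inhibition relative to control. Dexamethasone as positive control.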
On the technique in general: Griess reagent forms a coloured azo dye with nitrite.

Data set [2] in a line: Cytotoxicity against mouse RAW264.7 cells assessed as survival rate at 200 uM measured in absence of LPS by MTT assay relative to control. The class given is cell-based. The settings on record: read-out: Survival. In outline:
(§1)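 RAW 264.7 mouse macrophages treated with compound at 200 μM, with or without 1 μg/mL LPS. Viability read by MTT and expressed as survival rate (%). Values are means ± SD, n = 3.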
A general note: Tetrazolium dyes change colour on reduction, which living cells bring about.

A short description of data set [3]: Cytotoxicity against mouse RAW264.7 cells assessed as survival rate at 200 uM measured in presence of LPS by MTT assay relative to control. The class given is cell-based. The settings on record: read-out: Survival. The procedure, abridged: as §1
The test system of data set [4] is RAW264.7. Briefly: Antiinflammatory activity in mouse RAW264.7 cells assessed as inhibition of LPS-induced nitric oxide production by griess assay. In kind it is functional, cell-based. In outline: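 RAW 264.7 mouse macrophages induced with LPS; NO production measured over five test concentrations to derive IC50; means ± SD, n = 3; dexamethasone positive control.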

Data set [5] has as its system RAW264.7. Briefly: Cytotoxicity against mouse RAW264.7 cells at 200 uM measured in absence of LPS by MTT assay. The class given is cell-based. The settings on record: raw264.7, 200 µM. In outline: (§2)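 MTT viability of RAW 264.7 mouse macrophages exposed to compound at 200 μM, with or without 1 μg/mL LPS; reported as cell survival rate (%).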
Data set [6] relates to RAW264.7. Briefly: Cytotoxicity against mouse RAW264.7 cells at 200 uM measured in presence of LPS by MTT assay. The class given is cell-based. The settings on record: raw264.7, 200 µM. The procedure, abridged: as §2

As usually defined, the inhibition is how much of the control response was suppressed. Usually IC50 stands for the concentration needed to halve the response being measured. Turning to `CC1(C)[C@H]2O[C@H]2[C@H]2[C@](C)(O)[C@@H]3CC[C@@H]4[C@@H](O)[C@@]3(C[C@@H](O)[C@@]21O)C[C@@]4(C)O`, the inhibition at 40 µM in the data set on RAW264.7 [1] is more than 50%. For the same molecule, the viability at 200 µM in data set [2] was determined as 96.5%; in data set [3], 98.4%. In addition, in the data set with RAW264.7 [4], the IC50 was determined as 7 µM.

For `CC(=O)O[C@@H]1C[C@]23C[C@@](C)(O)[C@H](CC[C@H]2[C@@](C)(O)[C@@H]2[C@@H](Cl)[C@H](O)C(C)(C)[C@@]12O)[C@H]3O`, the inhibition at 40 µM with RAW264.7 [1] was more than 50%. For the same molecule, the results for the viability at 200 µM in data set [2] and in data set [3] were 99.3% and 95.2%, respectively. Besides, in the data set on RAW264.7 [4], the IC50 was determined as 5.8 µM.

With `C=C1[C@@H]2CC[C@@H]3C[C@@]2(C[C@@H](O)[C@@]2(O)[C@H]1C[C@H](O)C2(C)C)C[C@@]3(C)O`, the inhibition at 40 µM in the data set with RAW264.7 [1] was more than 50%. The viability at 200 µM turned out to be 96.4% in data set [2] and 93.8% in data set [3]. For the same molecule, in the data set on RAW264.7 [4], the IC50 is 3.5 µM.

As for `CC(=O)O[C@@H]1C[C@]23C[C@@](C)(OC(C)=O)[C@H](CC[C@H]2[C@@](C)(O)[C@@H]2[C@@H]4O[C@@H]4C(C)(C)[C@@]12O)[C@H]3O`, in the data set on RAW264.7 [1], the inhibition at 40 µM was more than 50%. In addition, the viability at 200 µM was 98.9% in data set [2] and 99.7% in data set [3]. In the data set on RAW264.7 [4], the IC50 was 10.1 µM.

As to `CC(=O)O[C@@H]1C[C@]23C[C@@](C)(O)[C@H](CC[C@H]2[C@@](C)(O)[C@@H]2[C@@H]4O[C@@H]4C(C)(C)[C@@]12O)[C@H]3O`, the inhibition at 40 µM in the data set on RAW264.7 [1] is more than 50%. The viability at 200 µM came to 101% in data set [2] and 93.6% in data set [3]. In the data set on RAW264.7 [4], the IC50 was found to be 2.8 µM.

In the case of `C=C1[C@@H]2[C@@H]3O[C@@H]3C(C)(C)[C@@]2(O)[C@H](O)C[C@]23C[C@@](C)(O)[C@H](CC[C@@H]12)[C@H]3O`, the inhibition at 40 µM in the data set on RAW264.7 [1] was more than 50%. In addition, the viability at 200 µM worked out at 90.3% in data set [2] and 92% in data set [3]. Besides, the half-maximal inhibitory concentration (IC50) with RAW264.7 [4] was 35.4 µM.

In the case of `CC1(C)[C@@H](O)[C@H](O)[C@H]2[C@](C)(O)[C@@H]3CC[C@@H]4[C@@H](O)[C@@]3(C[C@@H](O)[C@@]21O)C[C@@]4(C)O`, the inhibition at 40 µM in the data set with RAW264.7 [1] is more than 50%. The viability at 200 µM was found to be 97% in data set [2] and 90.4% in data set [3]. Moreover, in the data set on RAW264.7 [4], the IC50 came to 8 µM.

`C[C@@H]1C[C@H]2[C@@H]3CCC4=CC(=O)C=C[C@]4(C)[C@@]3(F)[C@@H](O)C[C@]2(C)[C@@]1(O)C(=O)CO` [DEXAMETHASONE]: the viability at 200 µM in data set [2] amounted to 97.7%; in data set [3], 97.1%. Further, the IC50 in the data set on RAW264.7 [4] amounted to 0.8 µM.

As to `CO[C@H]1[C@H](O)C(C)(C)[C@@]2(O)[C@H](OC(C)=O)C[C@]34C[C@@](C)(O)[C@H](CC[C@H]3[C@@](C)(O)[C@H]12)[C@H]4O`, the inhibition at 40 µM in the data set on RAW264.7 [1] was more than 50%. Also, the viability at 200 µM in data set [2] stood at 98.3%; in data set [3], 97.3%. For the same molecule, in the data set with RAW264.7 [4], the IC50 was 4.6 µM.

Turning to `C=C1[C@@H]2[C@@H](O)[C@H](O)C(C)(C)[C@@]2(O)[C@H](O)C[C@]23C[C@@](C)(O)[C@H](CC[C@@H]12)[C@H]3O`, the inhibition at 40 µM in the data set on RAW264.7 [1] is more than 50%. The figures for the viability at 200 µM in data set [2] and in data set [3] were 98.1% and 97.5%, respectively. Moreover, the IC50 in the data set with RAW264.7 [4] is 8.1 µM.

`CC(=O)O[C@@H]1C[C@]23C[C@@](C)(O)[C@H](CC[C@H]2[C@@](C)(O)[C@@H]2[C@@H](O)[C@H](O)C(C)(C)[C@@]12O)[C@H]3O`: in the data set with RAW264.7 [1], the inhibition at 40 µM is more than 50%. Moreover, the figures for the viability at 200 µM in data set [2] and in data set [3] were 98.8% and 99.8%, respectively. For the same molecule, the half-maximal inhibitory concentration (IC50) with RAW264.7 [4] came to 9.3 µM.

For the molecule `CO[C@H]1[C@H](O)C(C)(C)[C@@]2(O)[C@H](OC(C)=O)C[C@]34C[C@@](C)(O)[C@H](CC[C@H]3[C@@](C)(O)[C@H]12)[C@H]4OC(C)=O`, in the data set on RAW264.7 [4], the IC50 was more than 40 µM. Also, the Activity entry in the data set on RAW264.7 [5] and in the data set with RAW264.7 [6] was “Non-Toxic” throughout.

Take `C=C1[C@@H]2CC[C@@H]3[C@@H](O)[C@@]2(C[C@@H](O)[C@@]2(O)[C@H]1C[C@H](O)C2(C)C)C[C@@]3(C)O`: in the data set with RAW264.7 [4], the IC50 was more than 40 µM. For the same molecule, the Activity result with RAW264.7 [5] and in the data set on RAW264.7 [6] was “Non-Toxic” in each case.

Turning to `CC(=O)O[C@@H]1C[C@@]23C[C@]4(C)O[C@@H](C[C@@H]4[C@H]2O)[C@H]3[C@@](C)(O)C2[C@@H]3O[C@@H]3C(C)(C)[C@]21O` (some centres not stated), in the data set with RAW264.7 [4], the IC50 is more than 40 µM. For the same molecule, the Activity entry in the data set with RAW264.7 [5] and in the data set on RAW264.7 [6] was “Non-Toxic” in each case.

For the molecule `C=C1C[C@@]23C[C@@H](O)[C@@]4(O)C([C@@H]5O[C@@H]5C4(C)C)[C@](C)(O)[C@@H]2CC[C@@H]1[C@H]3O` (some centres not stated), the IC50 in the data set with RAW264.7 [4] is more than 40 µM. The Activity entry with RAW264.7 [5] and with RAW264.7 [6] was “Non-Toxic” in each case.

As for `CO[C@H]1[C@H](O)C(C)(C)[C@@]2(O)[C@H](O)C[C@]34C[C@@](C)(O)[C@H](CC[C@H]3[C@@](C)(O)[C@H]12)[C@H]4O`, the IC50 in the data set on RAW264.7 [4] was more than 40 µM. Further, the Activity result in the data set with RAW264.7 [5] and in the data set with RAW264.7 [6] was “Non-Toxic” throughout.

Regarding `CC(=O)O[C@@H]1[C@H]2CC[C@H]3[C@@](C)(O)[C@@H]4[C@@H](O)[C@H](O)C(C)(C)[C@@]4(O)[C@H](OC(C)=O)C[C@@]13C[C@@]2(C)O`, the inhibition at 40 µM with RAW264.7 [1] was more than 50%. Moreover, the viability at 200 µM stood at 97.4% in data set [2] and 93.9% in data set [3]. The IC50 in the data set with RAW264.7 [4] came out at 10.3 µM.

These data come from ChEMBL document CHEMBL4130603, “Anti-inflammatory Grayanane Diterpenoids from the Leaves of Rhododendron molle” (J Nat Prod, 2018).
